Reference: ChEMBL document CHEMBL1144433, “1-Amino-1,2,3,4-tetrahydronaphthalene-2-carboxylic acid as a Tic mimetic: application in the synthesis of potent human melanocortin-4 receptor selective agonists” (Bioorg Med Chem Lett, 2005)

What was measured:
Melanocortin receptor 3 = Melanocortin receptor 3 (Homo sapiens, UniProt P41968); test: Concentration required for 50% inhibition by displacement of [125I]NDP-alpha-MSH of human MC3R expressed in CHO cells; format: cell-based
[1] = target: Melanocyte-stimulating hormone receptor (Homo sapiens, UniProt Q01726); test: Concentration required for 50% inhibition by displacement of [125I]NDP-alpha-MSH of human MC1R expressed in CHO cells; format: cell-based
Sequence of Melanocyte-stimulating hormone receptor (Q01726 whole entry): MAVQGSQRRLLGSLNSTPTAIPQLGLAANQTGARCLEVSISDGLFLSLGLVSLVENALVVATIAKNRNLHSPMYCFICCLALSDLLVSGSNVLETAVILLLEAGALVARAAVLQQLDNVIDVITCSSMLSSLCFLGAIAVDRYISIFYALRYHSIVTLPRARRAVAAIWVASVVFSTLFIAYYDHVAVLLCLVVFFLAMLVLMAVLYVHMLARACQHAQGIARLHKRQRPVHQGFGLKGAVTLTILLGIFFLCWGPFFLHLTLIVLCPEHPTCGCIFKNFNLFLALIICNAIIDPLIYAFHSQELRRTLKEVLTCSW

Melanocortin receptor 4 = Melanocortin receptor 4 (Homo sapiens, UniProt P32245); test: Concentration required for 50% inhibition by displacement of [125I]NDP-alpha-MSH of human MC4R expressed in CHO cells; format: cell-based
Sequence of Melanocortin receptor 4 (P32245 whole entry): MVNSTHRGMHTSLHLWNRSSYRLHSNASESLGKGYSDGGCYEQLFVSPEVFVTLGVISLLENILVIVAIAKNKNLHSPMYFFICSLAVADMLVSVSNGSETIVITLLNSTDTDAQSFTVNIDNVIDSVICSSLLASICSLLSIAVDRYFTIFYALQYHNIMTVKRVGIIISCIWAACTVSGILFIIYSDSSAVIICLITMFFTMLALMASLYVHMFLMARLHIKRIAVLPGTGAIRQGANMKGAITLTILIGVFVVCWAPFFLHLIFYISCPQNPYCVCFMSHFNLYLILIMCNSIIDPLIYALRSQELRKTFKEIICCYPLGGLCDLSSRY
Outline: (§1)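 Competition binding against [125I]-NDP-α-MSH at human melanocortin receptors expressed in CHO cells. Values are means ± standard error from at least three determinations.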

Melanocortin receptor 5 = Melanocortin receptor 5 (Homo sapiens, UniProt P33032); test: Concentration required for 50% inhibition by displacement of [125I]NDP-alpha-MSH of human MC5R expressed in CHO cells; format: cell-based; outline: as §1
Sequence of Melanocortin receptor 5 (P33032 whole entry): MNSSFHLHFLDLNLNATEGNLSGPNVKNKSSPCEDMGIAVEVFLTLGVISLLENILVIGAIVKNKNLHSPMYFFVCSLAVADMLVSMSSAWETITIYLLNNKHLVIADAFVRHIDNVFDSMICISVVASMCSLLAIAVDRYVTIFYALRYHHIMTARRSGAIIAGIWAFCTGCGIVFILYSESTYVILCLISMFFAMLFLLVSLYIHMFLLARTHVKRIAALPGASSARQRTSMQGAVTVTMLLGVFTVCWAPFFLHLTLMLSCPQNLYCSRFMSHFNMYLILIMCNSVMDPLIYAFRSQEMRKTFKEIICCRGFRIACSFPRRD

[2] = Pharmacokinetic parameter Cl(clearance) studied in dog; format: ADME, organism-based, Canis lupus familiaris; conditions: in vivo
Outline: (§2)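 Beagle dogs were dosed with a solution in EtOH/PEG/water (1:4:5), 0.5 mg iv and 2.0 mg/kg po. F, clearance, Vdss, t1/2 and tmax were derived from these doses.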

[3] = Pharmacokinetic parameter max half life studied in dog; format: ADME, organism-based, Canis lupus familiaris; conditions: in vivo; outline: as §2
[4] = Pharmacokinetic parameter F studied in rat; format: ADME, organism-based; conditions: in vivo
Outline: (§3)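 Sprague–Dawley rats were dosed with a EtOH/PEG/water (1:4:5) solution, 1 mg/kg iv and 4 mg/kg po. F, clearance, Vdss and t1/2 were derived from these doses.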

[5] = Pharmacokinetic parameter Cl(clearance) studied in rat; format: ADME, organism-based; conditions: in vivo; outline: as §3
[6] = Pharmacokinetic parameter Vdss studied in rat; format: ADME, organism-based; conditions: in vivo, read-out: Vdss; outline: as §3
[7] = Pharmacokinetic parameter hal life studied in dog; format: ADME, organism-based, Canis lupus familiaris; conditions: in vivo; outline: as §2
[8] = Pharmacokinetic parameter hal life studied in rat; format: ADME, organism-based; conditions: in vivo; outline: as §3
[9] = Pharmacokinetic parameter F studied in dog; format: ADME, organism-based, Canis lupus familiaris; conditions: in vivo; outline: as §2
[10] = Pharmacokinetic parameter Vdss studied in dog; format: ADME, organism-based, Canis lupus familiaris; conditions: in vivo, read-out: Vdss; outline: as §2

Sequence of Melanocortin receptor 3 (P41968 whole entry): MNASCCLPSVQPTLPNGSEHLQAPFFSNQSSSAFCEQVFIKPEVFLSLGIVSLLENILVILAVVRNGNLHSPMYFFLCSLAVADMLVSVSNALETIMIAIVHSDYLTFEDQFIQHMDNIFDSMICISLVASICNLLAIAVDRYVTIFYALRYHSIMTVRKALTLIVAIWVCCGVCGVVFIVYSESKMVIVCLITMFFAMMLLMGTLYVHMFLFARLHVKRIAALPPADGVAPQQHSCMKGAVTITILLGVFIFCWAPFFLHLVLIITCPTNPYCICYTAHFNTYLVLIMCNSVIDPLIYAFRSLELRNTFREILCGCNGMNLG

SMILES	IC50 (Melanocortin receptor 3) [nM]	IC50 [1] [nM]	IC50 (Melanocortin receptor 4) [nM]	IC50 (Melanocortin receptor 5) [nM]	clearance [2] [mL/min/kg]	Tmax [3] [h]	bioavailability [4] [%]	clearance [5] [mL/min/kg]	Vd [6] [L/kg]	half-life [7] [min]	half-life [8] [min]	bioavailability [9] [%]	Vd [10] [L/kg]
CC(C)(C)NC(=O)C1(C2CCCCC2)CCN(C(=O)[C@@H](Cc2ccc(Cl)cc2)NC(=O)[C@H]2CCc3ccccc3[C@@]2(C)N)CC1	170	620	1.1	31									
CC(C)(C)NC(=O)C1(C2CCCCC2)CCN(C(=O)[C@@H](Cc2ccc(Cl)cc2)NC(=O)C2CCCc3ccccc3C2N)CC1 (some centres undefined)	97	220	1.1	54									
CC(C)(C)NC(=O)C1(C2CCCCC2)CCN(C(=O)[C@@H](Cc2ccc(Cl)cc2)NC(=O)[C@H]2CCc3ccccc3[C@H]2N)CC1	120	530	0.37	64	11	2	11	35	3.9	204	120	42	2.9

Now those with a lower IC50 (Melanocortin receptor 3), led by results:

IC50 (Melanocortin receptor 3) [nM]	IC50 [1] [nM]	IC50 (Melanocortin receptor 4) [nM]	IC50 (Melanocortin receptor 5) [nM]	clearance [2] [mL/min/kg]	Tmax [3] [h]	bioavailability [4] [%]	clearance [5] [mL/min/kg]	Vd [6] [L/kg]	half-life [7] [min]	half-life [8] [min]	bioavailability [9] [%]	Vd [10] [L/kg]	SMILES
83	1400	1.9	34										CC(C)(C)NC(=O)C1(C2CCCCC2)CCN(C(=O)[C@@H](Cc2ccc(Cl)cc2)NC(=O)C2Cc3ccccc3C2N)CC1 (some centres undefined)
32	980	0.77	24										CC(C)(C)NC(=O)C1(C2CCCCC2)CCN(C(=O)[C@@H](Cc2ccc(Cl)cc2)NC(=O)[C@@H]2CCc3ccccc3[C@@H]2N)CC1
